Assay: Toxicity liver stage against HepG2, at 10uM
Type: cell-based
Parameters: test concentration 10 uM, cell line HepG2-A16-CD81EGFP
Settings: human, HepG2-A16-CD81EGFP cells; read-out: INHIBITION
In short: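 Uninfected HepG2-A16-CD81EGFP cells, 3 × 10^3 per well, 1536-well, plated on prespotted compound at 10 μM final, parasite-free screening media added to match infected plates; puromycin 10 μM positive, DMSO 0.5% negative; run in parallel with 48 h PbLuc assay at 37 °C, 5% CO2; viability by CellTiter-Glo luminescence, normalized to controls.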

Row | Structure (SMILES) | cytotoxicity at 10 µM [%]
1 | FC(F)(F)c1nc(NC2CCCC2)c2ccccc2n1 | 15.8
2 | CC(C)N1CC(C(=O)N2CCC(Oc3ccccc3Cl)CC2)CC1=O (configuration not stated) | -3.21
3 | Cc1nc(C2CCCN2CC(=O)NCCc2ccsc2)no1 (configuration not stated) | -9.34
4 | COc1ccc(CN2CCC3(CC2)CCN(CCN(C)C)C3=O)cc1 | -4.25
5 | CC(CCc1ccc(O)cc1)NC1CCN(C(=O)C(C)C)CC1 (configuration not stated) | -4.89
6 | Cc1ccccc1N1CCCN(CC2(O)CCCNC2)CC1 (configuration not stated) | -6.1
7 | CC(C)c1nc(CN2CCc3onc(-c4cccc(F)c4)c3C2)no1 | 5.56
8 | NC(=O)NC(=O)CCN1CCCC1c1cccc2c1OCCO2 (configuration not stated) | -5.35
9 | c1cnc(N2CCO[C@H]3CN(Cc4ccsc4)C[C@H]32)nc1 | -82
10 | COc1ccc(CC(=O)N2CCCC(c3nncn3C)C2)cc1 (configuration not stated) | -7.47
11 | O=C(c1ccccn1)N1CCC(Cc2cnc3[nH]ccc3c2)CC1 | -7.75
12 | COCCCNC(=O)c1c(C)noc1C(C)C | -28.2
13 | COCc1ncc(CN2CCN(C)C(=O)C2C)cn1 (configuration not stated) | 1.31
14 | c1cncc(-c2ccnn2CN2CCC3(CC2)OCCO3)c1 | 8.19
15 | CC(=O)N1CCCn2nc(CNS(=O)(=O)N3CCCCCC3)cc2C1 | 3.74
16 | O=C(COC1CCCC1)NCCc1nc(-c2ccccn2)cs1 | 6.94
17 | Cc1nn(C)cc1-c1cc(C(=O)NCC(C)(C)c2cccc(F)c2)n[nH]1 | 0.68
18 | CCS(=O)(=O)NC(CCSC)C(=O)Nc1ccc(F)cc1 (configuration not stated) | -6.6
19 | c1cc(OCc2ccc3c(c2)OCCO3)ccc1CNC1CC1 | -0.73
20 | Cc1csc(N2CCCN(c3cc(C)nc(C)c3C#N)CC2)n1 | 22.6
21 | c1ccc(OCCN2CCC(c3nnc(-c4cccnc4)o3)CC2)cc1 | -27.9
22 | CC(Cn1cccn1)NC(=O)NCc1cccnc1OC(C)C (configuration not stated) | -9.44
23 | O=S(=O)(Cc1ccc(F)cc1)NCc1nnc2n1CCC2 | 3.82

Row | Structure (SMILES) | cytotoxicity at 10 µM [%]
24 | Cc1ncsc1C(=O)NC1CCN(c2ncccc2C#N)CC1 | 2.68
25 | CC(C)N1[C@H](CN2CCCC2)C[C@@H]2CN(Cc3cnn(C)c3)CC[C@@H]21 | -147
26 | Cc1ccc(CN(CCN(C)C)Cc2c(C)nc3sccn23)o1 | 3.08
27 | CC(C)Cn1cnnc1C1CCCN1C(=O)c1ccc(F)cc1F (configuration not stated) | -2.01
28 | Cc1ccc(NC(=O)NC(C)(C)c2noc(C)n2)cc1 | 12.6
29 | O=C1COC2(CCN(C(=O)C3CC=CC3)CC2)CN1Cc1cccnc1 | 3.27
30 | CC(C)N(C)C(=O)Cn1ncc(N(C)CCc2ccccc2)cc1=O | 0.562
31 | O=C(N1CCCC1)C12CC(CN1Cc1nccs1)C2 | -11.5
32 | Cc1ccc(C(=O)N2CCC(c3noc(-c4cccnc4)n3)CC2)cn1 | 2.6
33 | CC1CCN(Cc2ccccc2CNC(=O)C2CNC(=O)N2)CC1 (configuration not stated) | 2.16
34 | O=C(O)C(c1ccc2c(c1)OCO2)N1CCCC1 (configuration not stated) | -3.04
35 | Cc1cncc(Oc2ccc(CN)cc2)n1 | 9.81
36 | CCc1noc(CC)c1CNC(=O)Nc1cccc(C(=O)N(C)C)c1 | 16.4
37 | Oc1nc(N2CCOCC2)nc2nccc(-c3ccccn3)c12 | 7.52
38 | CCOc1ccccc1C(CC(=O)O)NC(C)=O (configuration not stated) | -4.19
39 | COc1ccccc1OCC(=O)Nc1ncccc1OC(F)F | 7.25
40 | COCC(=O)N1CC(c2ccnc(Nc3cc(C(F)(F)F)ccn3)n2)C1 | 11.2
41 | C1CCC(c2nnc3sc(C4CCOC4)nn23)C1 (configuration not stated) | -2.16
42 | Fc1ccccc1-c1noc2c1CN(CC1CC1)CC2 | -15.4
43 | CN(C)C(=O)NC[C@H]1OC[C@@H]2CCN(Cc3ccoc3)C[C@@H]21 | 2.82
44 | C=C1C(C)(C)[C@@H]2CC[C@]1(C(=O)N1CCC(Cn3cc(CO)nn3)CC1)C2 | -6.01
45 | CS(=O)(=O)c1ccc(C(O)CN2CCC(c3ccn[nH]3)CC2)cc1 (configuration not stated) | -12.1
46 | Cc1nc2nc(C)c3c(=O)n(-c4ccn[nH]4)ccc3n2n1 | 0.87

Row | Structure (SMILES) | cytotoxicity at 10 µM [%]
47 | CCn1nc(C)c(C(=O)N2C[C@@H](CN(C)CCOC)[C@@H](CO)C2)c1C | 1.35
48 | Cc1ccn(CC(=O)Nc2cc(-c3ccncc3)[nH]n2)n1 | -14.8
49 | c1ccc(CN2C[C@@H]3OCCN(c4ncccn4)[C@@H]3C2)nc1 | 3.86
50 | CC(C)C(C(=O)N1CCC2(CC1)CN(C)C(=O)O2)c1ccccc1 (configuration not stated) | -53.6
51 | COc1ccc(OCc2nc(C(=O)N3C[C@H](O)[C@@H](N(C)C)C3)co2)cc1 | -1.74
52 | O=C(NCCCNCC1CNc2ccnn2C1)c1ccccc1 (configuration not stated) | -1.48
53 | CCC(=O)N1CC[C@@H](c2ccc3ccccc3c2)[C@H](O)C1 | -11.4
54 | CSc1nccn1-c1cccc(C(=O)NCC2CC2)c1 | -10.6
55 | c1ccc(CNc2ncc(CN3CC[C@@H]4CC[C@H](C3)N4)cn2)cc1 | -3.8
56 | CCc1cnc(C)nc1N1CCN(Cc2ccc(-c3cc[nH]n3)o2)CC1 | -0.898
57 | CCCn1cc(Cl)c(C(=O)N2C[C@@H](O)[C@H](Oc3ccccc3)C2)n1 | 5.31
58 | Nc1nc2c(c(N3CCCC(c4nnc5ccccn45)C3)n1)CCNC2 (configuration not stated) | -3.57
59 | CC(=O)N1CCC2(CCN(S(=O)(=O)c3ccccc3)CC2)C1 | -2.83
60 | CCOc1cc(C)c(-c2cc(N)[nH]n2)cc1OCC | -7.27
61 | CCOCCC(=O)Nc1ccnn1-c1ccc(Cl)cc1 | -12.6
62 | CCc1noc(C(C)N2CCC(N3CCCC3)CC2)n1 (configuration not stated) | -7.77
63 | CC(NC(=O)NCc1ccoc1)c1ccc2c(c1)CCC(=O)N2 (configuration not stated) | -1.12
64 | CCn1nnc2c1CCN(C(=O)c1ccc3c(c1)OCO3)C2COC (configuration not stated) | 6.43
65 | O=C1N(CCCc2ccccc2)CCCC1(O)CNCC1CCCCC1 (configuration not stated) | -0.106
66 | Cc1ccc(C)c(NC(=O)Cn2nc(C)c(C#N)c2N)c1 | -4.57
67 | COCCC(=O)N1CCC2(CCN(Cc3ccc(C)cc3)CC2)C1 | -74.4
68 | NC(=O)CCN(CC(=O)NCc1ccccn1)c1ccc(F)cc1 | 7.98
69 | COCC(c1cccc(C(F)(F)F)c1)N(C)C(=O)c1ccoc1 (configuration not stated) | -3.84

Row | Structure (SMILES) | cytotoxicity at 10 µM [%]
70 | c1ccc(CN2CCNCC(Cc3cnccn3)C2)cc1 (configuration not stated) | -8.65
71 | CCc1nc(CC(=O)N2CCCC2c2c(C)nn(C)c2OC)cs1 (configuration not stated) | -2.17
72 | O=C(c1ccnnc1)N1C[C@H](Oc2ccccn2)[C@H]2OCCC[C@H]21 | -0.00736
73 | Cc1ccc(-n2cc(C(=O)NCc3nnc4n3CCCCC4)nn2)cc1 | -3.32
74 | Cc1cc(-c2ccccc2C(=O)O)nc(C2CCCN(C)C2)n1 (configuration not stated) | -5.03
75 | CN(C)Cc1nn(C)c2c1CN(S(=O)(=O)c1ccccc1F)C2 | 5.6
76 | Cc1onc(N)c1S(=O)(=O)N1CCCCC1C (configuration not stated) | 12.4
77 | COc1ccccc1OCCC(=O)N1CCCCC1c1nccs1 (configuration not stated) | -15.7
78 | Cc1csc(CNC(=O)NCC(C)Cn2nc(C)cc2C)n1 (configuration not stated) | 3.26
79 | Cn1ccc(CN2CCC3(CCCN3CC3CC3)CC2)n1 | -92.4
80 | Cn1ccnc1C1CCN(S(=O)(=O)c2ccc3[nH]c(=O)[nH]c3c2)CC1 | 4.82
81 | CC(C)c1ncc2c(n1)CN(CC(=O)Nc1ccc(Cl)cn1)CC2 | -1.4
82 | O=S(=O)(c1cncc(F)c1)N1CCC2(CCCCC2)C1 | -4.61
83 | Cc1ncc(CNC(=O)Nc2cc(C(F)(F)F)c[nH]c2=O)s1 | -10.2
84 | CCC(CO)Nc1nc(C(F)F)nc2ccccc12 (configuration not stated) | 1.26
85 | CCSc1nnc(N2CCN(c3ccccc3)CC2)s1 | -6.67
86 | N#Cc1c(N)nc2c(c1-c1c[nH]nc1C1CCCCC1)CC(N)CC2 (configuration not stated) | -3.06
87 | CC(C)(C)CC(=O)Nc1ccc(S(C)(=O)=O)nc1 | -3.05
88 | CCNC(=O)N1CCN(c2nc3ccccc3n2C)CC1 | 0.739
89 | Cc1nnc2n1CCN(CCOc1ccccc1)C2 | 2.24
90 | CC(C)Nc1nc(O)cc(C2CC(=O)N(Cc3ccccn3)C2)n1 (configuration not stated) | -16.9
91 | c1ccc(CN2CCc3nnc(CN4CCCCC4)n3CC2)nc1 | 3.73
92 | Cc1ccc(NC(=O)Nc2c(O)c3ccccc3oc2=O)cc1 | 3.21

Row | Structure (SMILES) | cytotoxicity at 10 µM [%]
93 | COc1ccccc1CNc1cnn(CC(F)F)c1 | -5.41
94 | O=C(O)c1ccnc(SCc2ccccc2)c1 | -9.98
95 | c1ccc2c(Cc3nnc([C@H]4CCN(C5CCCCC5)C4)o3)c[nH]c2c1 | -0.00726
96 | CN(CCC(O)c1ccccc1)Cc1ccccc1C#N (configuration not stated) | 6.87
97 | Cc1nc(NCC(O)CN2CCCCCC2)c2c(C)noc2n1 (configuration not stated) | -5.78
98 | O=C(CCc1nccs1)N1CCN(c2nccs2)CC1 | -21.8
99 | O=C(NCC(F)(F)F)c1coc(COc2cccc(F)c2)n1 | -148
100 | COc1ccc(CNc2c(C)cnc3c2c(=O)n(C)c(=O)n3C)cc1 | 2.9
101 | O=C(c1ccc2c(c1)COC2)N1CCN(CCO)CC1 | -16.5
102 | O=C(c1ccccc1)N1CCOC2(CCN(Cc3cccs3)CC2)C1 | 0.64
103 | c1ccc(CO[C@H]2CO[C@@]3(CCCN(Cc4ccncc4)C3)C2)nc1 | 1.44
104 | O=C1CC(N(C(=O)CCc2c[nH]c3ccccc23)C2CC2)C(=O)N1 (configuration not stated) | 0.247
105 | N#Cc1cccnc1N[C@@H]1c2ccccc2C[C@@H]1O | 2.28
106 | Cn1ccnc1CN1CCOC(Cn2cccn2)C1 (configuration not stated) | -6.07
107 | COc1ccc(CN2CCC3(CC2)NC(=O)CC3c2cnn(C)c2)cc1 (configuration not stated) | 0.424
108 | CCC(O)CN1CCN(C(=O)c2ccn(C)c(=O)c2)CC1 (configuration not stated) | -10
109 | c1cncc(COCC2CN(Cc3ccco3)Cc3nccn3C2)c1 (configuration not stated) | -157
110 | Cc1ncsc1C(=O)NC1CCN(CC(N)=O)CC1 | -3.54
111 | c1cncc(CN2CCO[C@@H]3CN(Cc4ccoc4)CC[C@@H]3C2)c1 | -70.9
112 | COCCCn1ccc(NC2CCSCC2)n1 | 3.04
